These results are taken from paper PMC3712287 (Journal of neuroimmunology, 2010).

Data set [1] deals with LAD2 mast cells. The experiment in a line: Degranulation assay. The class given is cell-based, human.
The subject of data set [2] is FcεRI expression by LAD2 mast cells. The experiment in a line: FcεRI surface expression by flow cytometry, LAD2 mast cells. The class given is cell-based, human. The conditions noted are these: for Effect of antagonist on SP-mediated downregulation of FcεRI: LAD2, antagonist 0.1 μM 30 min pretreatment. Background: In flow cytometry, cells or beads pass a laser one at a time.

Data set [3] deals with LAD2 mast cells. The conditions noted are these: ref Kulka et al., 2008; cited from earlier work.
For data set [4], the system named is CysLT production by LAD2 mast cells. In words: ELISA for CysLT production. The data set is classed as cell-based, human. The conditions noted are these: for Effect of SP on CysLT production: LAD2, SP 10 μg/ml, anti-IgE 3 h. On the technique in general: ELISA stands for enzyme-linked immunosorbent assay.
Data set [5] has as its system FcεRI α, β and γ subunit mRNA in LAD2 mast cells. The experiment in a line: Quantitative real-time PCR of FcεRI α, β and γ subunit mRNA. The data set is classed as cell-based, human. The conditions noted are these: LAD2, 1 μg/ml SP, after at least 8 h of incubation, vs untreated control, n=3. The gist of the method:
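LAD2 cells received 1 μg/ml SP or PBS for varying times. Total RNA was column-isolated, and 5 μg was reverse-transcribed with random hexamers. Real-time PCR used 50 ng cDNA per reaction, run in triplicate for 40 cycles. Subunit mRNA was normalized to GAPDH and expressed as percent of PBS-treated cells at each time point. n=3.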

The subject of data set [6] is IgE binding by LAD2 mast cells. The experiment in a line: Cell surface IgE binding by flow cytometry. The class given is cell-based, human. The conditions noted are these: SP 24 h, sensitized with IgE 1-100 ng/ml 30 min, anti-IgE FITC, n=5. The procedure, abridged:
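LAD2 human mast cells (StemPro-34 SFM, 10 ng/ml SCF) were incubated 24 h with SP, then sensitized for 30 min with IgE at 1-100 ng/ml. Bound IgE was stained with anti-IgE-FITC (5 μg/ml) for 30 min on ice and read by flow cytometry as MFI.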

The next data set deals with mast cell tryptase. The experiment in a line: Tryptase activity assay. The data set is classed as biochemical, human. The conditions noted are these: supernatants of SP-activated LAD2, BAPNA substrate, n=3. The procedure, abridged:
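Washed LAD2 cells were left untreated or activated with SP (1 μg/ml) for 3 h. Cell-free supernatants were exposed to SBTI for 30 min, then mixed with 0.8 mM BAPNA solution in 0.1 M Tris/1 M glycerol, pH 7.8, and incubated 4 h at 37 °C. Nitroaniline was read at 410 nm. Activity was expressed relative to supernatants from SP-stimulated cells without inhibitor. n=3.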

“Also recorded” adds a separate entry of the source. Like-named read-outs stand apart in the source and are kept apart here.

In the case of `O=C(O)CN(CCN(CC(=O)O)CC(=O)O)CC(=O)O` [EDTA], the “Effect on SP-induced degranulation” value in the data set with LAD2 mast cells [1] was “blocked SP-induced degranulation”. Also, the “Effect on SP-mediated downregulation of FcεRI” value in data set [2] is recorded as “blocked the SP-mediated downregulation of FcεRI”.

Pertussis toxin: in data set [2] (Pertussis toxin pretreatment 2 h, then 1 μg/ml SP 24 h, n=3), the “Effect on SP-mediated downregulation of FcεRI” value was “selectively blocked SP-mediated downregulation of FcεRI”.

Turning to SP(4–11) [SP(4–11) [D-Pro4 D-Trp7.9]], the “Concentration that blocked the SP-mediated downregulation of FcεRI expression” value in data set [2] (LAD2, 30 min pretreatment, then 1 μg/ml SP 24 h) turned out to be 0.1 µM. In data set [2] (then 1 μg/ml SP 24 h), the “Effect of antagonist on SP-mediated downregulation of FcεRI” value is recorded as “blocked SP-mediated downregulation of FcεRI expression”. In addition, the “Concentration at which SP(4–11) abrogated the SP effect on FcεRI expression” value in data set [2] (discussion statement) is 1 µg/mL.

In the case of spantide I, in data set [2] (then 1 μg/ml SP 24 h), the “Effect of antagonist on SP-mediated downregulation of FcεRI” value is given as “did not have any effect”. Besides, the “Effect on SP-mediated degranulation in mast cells” value in the data set with LAD2 mast cells [3] is “fails to inhibit SP-mediated degranulation”.

On to substance P [SP], for which the “Effect of SP on CysLT production” value in data set [4] (sensitized with 50 ng/ml IgE) is recorded as “significantly inhibited CysLT production”; in data set [4] (sensitized with 100 ng/ml IgE) it was “did not significantly affect CysLT production”. Moreover, in data set [4] (LAD2, SP 24 h, sensitized with IgE, activated with anti-IgE 3 h, ELISA, n=3), the “Effect of SP pretreatment on IgE/anti-IgE-induced CysLT production” value is recorded as “significantly less CysLT”. Moreover, in data set [4] (mast cells, SP alone), the “Direct activation of CysLT production” value was “does not activate mast cells to produce cysteinyl leukotrienes”. For the same molecule, the “Effect on expression of FcεRI α, β and γ subunit mRNA” value in data set [5] was “significantly inhibited”. In addition, the “Lowest SP concentration leading to clear down-regulation of FcεRI” value in data set [2] (LAD2 (discussion statement)) worked out at 1 µM. Also, in data set [2] (LAD2 (discussion statement)), the “Time within which SP reduced IgE receptors” value is not above 30 min. The “Downregulation of FcεRI expression” value in data set [2] (LAD2, 1 μg/ml SP, 24 h) was “approximately 30%”. In data set [2] (LAD2, 10 μg/ml SP (highest concentration tested), 24 h), the “Reduction of FcεRI expression” value is on record as approximately 70%. Besides, the “Reduction in FcεRI protein expression compared to untreated cells” value in data set [2] (LAD2, 10 μg/ml SP, 2 h) amounted to 50%. In data set [2] (LAD2, in the absence of IgE, SP 24 h, flow cytometry, n=3), the “IC50 of SP for downregulation of FcεRI surface expression” value amounted to 5.2 µg/mL. Besides, in the data set with human mast cells, the “Effect on mast cell viability” value was “no effect on mast cell viability”. The “IgE binding of SP-treated LAD2 vs untreated controls” value in data set [6] is “bound less IgE”.

Regarding vasoactive intestinal peptide [VIP], the “Effect on mast cell viability” value in the data set with human mast cells was “no effect on mast cell viability”.

B1: soybean trypsin inhibitor (protein, UniProt P01070 25-205, looked up)
Trypsin inhibitor A: DFVLDNEGNPLENGGTYYILSDITAFGGIRAAPTGNERCPLTVVQSRNELDKGIGTIISSPYRIRFIAEGHPLSLKFDSFAVIMLCVGIPTEWSVVEDLPEGPAVKIGENKDAMDGWFRLERVSDDEFNNYKLVFCPQQAEDDKCGDIGISIDHDDGTRRLVVSKNKPLVVQFQKLDKESL
For the molecule B1, in the data set on LAD2 mast cells [1] (LAD2, pretreatment before activation with SP, β-hexosaminidase release), the “Effect on SP-induced degranulation” value was “did not affect LAD2 cell degranulation”. Besides, the “Effect on SP-mediated downregulation of FcεRI” value in data set [2] (LAD2, 100 μg/ml SBTI five minutes prior to 1 or 10 μg/ml SP, 24 h) is “did not affect SP-mediated downregulation of FcεRI”. The “Effect on activity of tryptase released by SP activation” value in the data set with mast cell tryptase is “able to block the activity of tryptase; also recorded: completely blocked the proteolytic activity of tryptase”.
